Measurements reported in ChEMBL document CHEMBL1142929, “The use of aminoglycoside derivatives to study the mechanism of aminoglycoside 6'-N-acetyltransferase and the role of 6'-NH2 in antibacterial activity” (2007).
The source made the active and inactive calls. The rule behind the calls is not given here.

How the values were obtained:
Staphylococcus aureus = experiment: Antibacterial activity against Staphylococcus aureus at 30 ug/disc […]; format: functional, organism-based; details: in the assay text read “paper disc method” for “dilution method”
Outline: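 Disc diffusion on LB solid medium with 30 µg compound per paper disc; growth inhibition of the S. aureus strain (sensitive to usual antibiotics) scored visually.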

Enterococcus faecium = experiment: Inhibition of Enterococcus faecium aminoglycoside 6'-N-acetyltransferase
Escherichia coli [1] = experiment: Antibacterial activity against gentamycin-resistant Escherichia coli JR88 at 30 ug/disc […]; format: functional, organism-based
Escherichia coli [2] = experiment: Antibacterial activity against kanamycin-resistant Escherichia coli JR67 at 30 ug/disc […]; format: functional, organism-based
Escherichia coli [3] = experiment: Antibacterial activity against kanamycin-resistant Escherichia coli JR66 at 30 ug/disc […]; format: functional, organism-based
Escherichia coli [4] = experiment: Antibacterial activity against kanamycin-resistant Escherichia coli pETAACWT at 30 ug/disc […]; format: functional, organism-based
Escherichia coli [5] = experiment: Antimicrobial activity against Escherichia coli MG1655 by dilution method; format: functional
Outline: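 MIC by standard broth dilution: overnight MG1655 cultures in LB (aminoglycoside-sensitive strain) diluted 100-fold, growth read as OD at 600 nm.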

Escherichia coli [6] = experiment: Antibacterial activity against kanamycin-resistant Escherichia coli pSF815A-1 at 30 ug/disc […]; format: functional, organism-based

Compound	Activity (Staphylococcus aureus)	Activity (Enterococcus faecium)	Activity (Escherichia coli [1])	Activity (Escherichia coli [2])	Activity (Escherichia coli [3])	Activity (Escherichia coli [4])	MIC (Escherichia coli [5]) [µg/mL]	Activity (Escherichia coli [6])
N[C@H]1[C@@H](O[C@H]2[C@H](O)[C@@H](O)[C@H](N)C[C@@H]2N)O[C@H](CNC(=O)Cc2cccc3ccccc23)[C@@H](O)[C@@H]1O	inactive	inactive	inactive	inactive	inactive	inactive	–	–
C#CCC(=O)NC[C@H]1O[C@H](O[C@H]2[C@H](O)[C@@H](O)[C@H](N)C[C@@H]2N)[C@H](N)[C@@H](O)[C@@H]1O	inactive	inactive	inactive	inactive	inactive	inactive	–	–
N[C@H]1[C@@H](O[C@H]2[C@H](O)[C@@H](O)[C@H](N)C[C@@H]2N)O[C@H](CNC(=O)CS)[C@@H](O)[C@@H]1O	inactive	inactive	inactive	inactive	inactive	inactive	–	–
NCC(=O)NC[C@H]1O[C@H](O[C@H]2[C@H](O)[C@@H](O)[C@H](N)C[C@@H]2N)[C@H](N)[C@@H](O)[C@@H]1O	inactive	inactive	inactive	inactive	inactive	inactive	< 50	–
NCCC(=O)NC[C@H]1O[C@H](O[C@H]2[C@H](O)[C@@H](O)[C@H](N)C[C@@H]2N)[C@H](N)[C@@H](O)[C@@H]1O	inactive	inactive	inactive	inactive	inactive	inactive	–	–
[N-]=[N+]=NCC(=O)NC[C@H]1O[C@H](O[C@H]2[C@H](O)[C@@H](O)[C@H](N)C[C@@H]2N)[C@H](N)[C@@H](O)[C@@H]1O	inactive	inactive	inactive	inactive	inactive	inactive	–	–
N[C@H]1[C@@H](O[C@H]2[C@H](O)[C@@H](O)[C@H](N)C[C@@H]2N)O[C@H](CNC(=O)CO)[C@@H](O)[C@@H]1O	inactive	inactive	inactive	inactive	inactive	inactive	< 25	–
N[C@H]1[C@@H](O[C@H]2[C@H](O)[C@@H](O)[C@H](N)C[C@@H]2N)O[C@H](CNC(=O)c2ccccc2)[C@@H](O)[C@@H]1O	inactive	inactive	inactive	inactive	inactive	inactive	–	inactive
NC[C@H]1O[C@H](O[C@H]2[C@H](O)[C@@H](O)[C@H](N)C[C@@H]2N)[C@H](N)[C@@H](O)[C@@H]1O [NEAMINE]	–	–	–	–	–	–	< 6.25	–
